The source made the active and inactive calls. No cut-off for these calls is given here.
What was measured:
[1] = target: Cannabinoid receptor 2 (Mus musculus, UniProt P47936); test: Agonist activity at mouse CB2 receptor transfected in CHO-K1 cells assessed as beta2-arrestin recruitment incubated for 90 mins by luminescence based assay; type: functional, cell-based
In short: (§1)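 PathHunter eXpress kit using mouse CB2 receptor in CHO-K1 cells. Cells were seeded 48 h before the assay in kit medium. Compounds in cell plating reagent were incubated 90 min at 37 °C, 5% CO2. Working detection solution was then added for 60 min at room temperature to read β-arrestin recruitment.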

[2] = target: T1, Cannabinoid receptor 2 (Homo sapiens, UniProt P34972); test: Agonist activity at human CB2 receptor overexpressed in CHO-K1 cells assessed as cAMP level incubated for 30 mins by luminescence based assay; type: functional, cell-based
T1 sequence (P34972 whole entry): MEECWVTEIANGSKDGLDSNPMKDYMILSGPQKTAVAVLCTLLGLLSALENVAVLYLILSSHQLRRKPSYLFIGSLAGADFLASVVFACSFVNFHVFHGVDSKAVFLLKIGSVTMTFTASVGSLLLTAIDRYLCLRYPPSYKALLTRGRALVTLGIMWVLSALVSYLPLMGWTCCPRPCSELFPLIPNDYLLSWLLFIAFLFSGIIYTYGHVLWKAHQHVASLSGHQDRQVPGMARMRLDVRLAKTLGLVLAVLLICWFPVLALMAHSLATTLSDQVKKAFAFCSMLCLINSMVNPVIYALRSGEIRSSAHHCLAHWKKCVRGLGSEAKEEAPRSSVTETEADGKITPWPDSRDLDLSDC
In short: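 CHO-K1 cells overexpressing human CB2R were plated at 30 000 cells/well and held overnight at 37 °C, 5% CO2. Test samples were added as dose–response solutions with NKH-477 to stimulate adenylate cyclase, then incubated 30 min at 37 °C. cAMP was detected by luminescence after cell lysis. Values were normalized to NKH-477 alone as 100% response. Three independent experiments were run in triplicate.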

[3] = target: T1, Cannabinoid receptor 2; test: Displacement of [3H]CP55940 from recombinant human CB2 receptor expressed in HEK293 cell membrane incubated for 90 mins by beta scintillation counter method; type: cell membranes
In short: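 HEK293 membranes stably expressing human CB2 (50 µg protein/well) competed with 0.2 nM [3H]-CP55,940 (final) against test compound at 10⁻¹²–10⁻⁵ M in Tris-HCl 50 mM, EGTA 2.5 mM, MgCl₂ 5 mM, 0.1% fatty-acid-free BSA, pH 7.4; 90 min at 30 °C. Nonspecific binding defined with 10 µM GW405833.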

[4] = test system: THP-1; test: Antiinflammatory activity in human THP-1 macrophages assessed as decrease in IL-6 level incubated for 24 hrs in presence of […] by ELISA based qRT-PCR analysis; type: functional, cell-based
In short: (§2)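 THP-1 cells were seeded at 1 x 10⁵ cells/ml for 48 h. For macrophages, cells were differentiated with 0.01 µM PMA for 48 h; monocytes received no PMA. Cells were then given 24 h with or without 10 µg/ml LPS, plus ligands alone or with the CB2R inverse agonist JTE907 (10 µM). Cytokines were measured in 5 µL supernatant (from 1 x 10⁴ cells) by ProQuantum immunoassay, read as pg/ml from kit titration curves; n=3.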

[5] = target: Cannabinoid receptor 2 (Mus musculus) (UniProt P47936); test: Agonist activity at mouse CB2 receptor transfected in CHO-K1 cells assessed as beta2-arrestin recruitment incubated for 90 mins by luminescence based assay relative to control; type: functional, cell-based; in short: as §1
Cannabinoid receptor 2 (Mus musculus), sequence (P47936 whole entry): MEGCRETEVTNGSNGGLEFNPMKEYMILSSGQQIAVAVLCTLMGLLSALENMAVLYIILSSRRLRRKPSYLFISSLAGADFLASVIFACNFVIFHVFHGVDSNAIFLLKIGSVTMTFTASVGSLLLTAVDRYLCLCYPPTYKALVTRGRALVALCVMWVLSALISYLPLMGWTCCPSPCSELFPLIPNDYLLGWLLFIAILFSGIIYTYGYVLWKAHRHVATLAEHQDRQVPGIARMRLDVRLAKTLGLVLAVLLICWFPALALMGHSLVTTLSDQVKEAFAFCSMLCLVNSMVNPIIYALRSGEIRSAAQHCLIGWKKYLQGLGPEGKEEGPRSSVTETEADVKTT

[6] = test system: THP-1; test: Antiinflammatory activity in human THP-1 macrophages assessed as increase in IL-4 level incubated for 24 hrs in presence of […] by ELISA based qRT-PCR analysis; type: functional, cell-based; in short: as §2
[7] = test system: THP-1; test: Antiinflammatory activity in human THP-1 macrophages assessed as decrease in IFNgamma level incubated for 24 hrs in presence of […] by ELISA based qRT-PCR analysis; type: functional, cell-based; in short: as §2
[8] = test system: THP-1; test: Antiinflammatory activity in human THP-1 monocytes assessed as decrease in IFNgamma level incubated for 24 hrs by ELISA based qRT-PCR analysis; type: functional, cell-based; in short: as §2
[9] = test system: THP-1; test: Antiinflammatory activity in human THP-1 macrophages assessed as decrease in IL-1beta level incubated for 24 hrs in presence of […] by ELISA based qRT-PCR analysis; type: functional, cell-based; in short: as §2
[10] = test system: THP-1; test: Antiinflammatory activity in human THP-1 macrophages assessed as decrease in IL-1beta level incubated for 24 hrs by ELISA based qRT-PCR analysis; type: functional, cell-based; in short: as §2
[11] = test system: THP-1; test: Antiinflammatory activity in human THP-1 macrophages assessed as decrease in IL-6 level incubated for 24 hrs by ELISA based qRT-PCR analysis; type: functional, cell-based; in short: as §2
[12] = test system: THP-1; test: Antiinflammatory activity in human THP-1 monocytes assessed as increase in IL-4 level incubated for 24 hrs in presence of […] by ELISA based qRT-PCR analysis; type: functional, cell-based; in short: as §2
[13] = target: Cannabinoid receptor 1 (Homo sapiens, UniProt P21554); test: Displacement of [3H]CP55940 from recombinant human CB1 receptor expressed in HEK293 cell membrane incubated for 60 mins by beta scintillation counter method
Cannabinoid receptor 1, sequence (P21554 whole entry): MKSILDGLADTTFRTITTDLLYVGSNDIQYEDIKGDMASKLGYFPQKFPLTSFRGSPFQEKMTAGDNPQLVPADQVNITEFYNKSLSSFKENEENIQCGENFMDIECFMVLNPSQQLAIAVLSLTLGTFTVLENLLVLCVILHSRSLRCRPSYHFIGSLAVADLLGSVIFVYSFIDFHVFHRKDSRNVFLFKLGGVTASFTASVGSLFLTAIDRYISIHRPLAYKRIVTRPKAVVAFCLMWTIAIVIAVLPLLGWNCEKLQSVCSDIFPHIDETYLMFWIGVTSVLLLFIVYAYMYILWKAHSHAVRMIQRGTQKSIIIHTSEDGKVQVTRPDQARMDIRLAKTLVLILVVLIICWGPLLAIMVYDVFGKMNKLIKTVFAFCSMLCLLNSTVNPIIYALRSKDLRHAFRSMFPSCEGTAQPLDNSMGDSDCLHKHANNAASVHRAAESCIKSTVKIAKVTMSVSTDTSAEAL

[14] = test system: THP-1; test: Antiinflammatory activity in LPS-activated human THP-1 macrophages assessed as increase in IL-10 level incubated for 24 hrs by ELISA based qRT-PCR analysis; type: functional, cell-based; in short: as §2
[15] = test system: THP-1; test: Antiinflammatory activity in LPS-activated human THP-1 macrophages assessed as increase in IL-4 level incubated for 24 hrs by ELISA based qRT-PCR analysis; type: functional, cell-based; in short: as §2
[16] = test system: THP-1; test: Antiinflammatory activity in LPS-activated human THP-1 monocytes assessed as decrease in IL-6 level incubated for 24 hrs by ELISA based qRT-PCR analysis; type: functional, cell-based; in short: as §2

Cannabinoid receptor 2 (Mus musculus, UniProt P47936), sequence (P47936 whole entry): as the sequence (P47936 whole entry) above

CCCCCOc1ccccc1C(=O)NC12CC3CC(CC(C3)C1)C2
EC50 [1]: 23.8 nM
EC50 [2]: 86.9 nM
Ki [3]: 10.8 nM
Activity [4]: inactive
Emax [5]: 34.5%
Activity [6]: inactive
Activity [7]: inactive
Activity [8]: Active
Activity [9]: inactive
Activity [10]: Active
Activity [11]: Active
Activity [12]: inactive
Ki [13]: 153 nM

O=C(NC12CC3CC(CC(C3)C1)C2)c1ccccc1OCc1ccccc1
EC50 [1]: 51.8 nM
EC50 [2]: 124 nM
Ki [3]: 14.8 nM
Activity [4]: inactive
Emax [5]: 12.6%
Activity [6]: inactive
Activity [7]: inactive
Activity [14]: inactive
Activity [8]: Active
Activity [9]: inactive
Activity [15]: inactive
Activity [10]: Active
Activity [11]: inactive
Activity [12]: inactive
Ki [13]: 241 nM

O=C(NC12CC3CC(CC(C3)C1)C2)c1ccccc1OCC1CCCCC1
EC50 [1]: 10.7 nM
EC50 [2]: 283 nM
Ki [3]: 20.1 nM
Activity [16]: inactive
Activity [4]: inactive
Emax [5]: 5.5%
Activity [6]: inactive
Activity [7]: inactive
Activity [8]: Active
Activity [9]: inactive
Activity [10]: Active
Activity [11]: Active
Activity [12]: inactive
Ki [13]: 67.6 nM

Source: ChEMBL document CHEMBL5316280, “Development of N-(1-Adamantyl)benzamides as Novel Anti-Inflammatory Multitarget Agents Acting as Dual Modulators of the Cannabinoid CB2 Receptor and Fatty Acid Amide Hydrolase” (J Med Chem, 2023)
